According to ChEMBL document CHEMBL1124112, “Indoline analogues of idazoxan: potent alpha 2-antagonists and alpha 1-agonists” (J Med Chem, 1988):

Columns and labels:
[1] = target: Adrenergic receptor alpha-2 (Rattus norvegicus) (UniProt P22086+P19328+P22909); assay: Antagonism at alpha-2 adrenergic receptor, determined as dose required to produce a two fold shift of the dose-response curve to UK-14304 on the twitch response in rat vas deferens; type: functional, tissue-based
Method in brief: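 Pithed rats, iv. Antagonist given before a cumulative dose-response curve to UK-14,304 on the vas deferens twitch response. DR2 is the antagonist dose (μg/kg) giving a twofold shift of the curve. Separate groups of rats (n = 4-6).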

Rattus norvegicus [2] = assay: In vivo dose required to inhibit vas deferens contraction by 25% after pretreatment with prazosin in pithed rats. (prejunctional); ant- antagonist; type: functional, organism-based; conditions: filed as antagonist
Method in brief: (§1)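 Pithed rats pretreated with prazosin (1 mg/kg). Compound given iv in cumulative doses. ED25 is the dose (μg/kg) inhibiting vas deferens contraction by 25%. Separate groups of rats (n = 4-6).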

[3] = target: T1, Adrenergic receptor alpha-2 (Rattus norvegicus, UniProt P22086+P19328+P22909); assay: Inhibition of saturable binding of [3H]idazoxan to alpha2-site in rat cerebral cortical membranes.; type: cell membranes, Membrane
T1 sequence (P22086 whole entry): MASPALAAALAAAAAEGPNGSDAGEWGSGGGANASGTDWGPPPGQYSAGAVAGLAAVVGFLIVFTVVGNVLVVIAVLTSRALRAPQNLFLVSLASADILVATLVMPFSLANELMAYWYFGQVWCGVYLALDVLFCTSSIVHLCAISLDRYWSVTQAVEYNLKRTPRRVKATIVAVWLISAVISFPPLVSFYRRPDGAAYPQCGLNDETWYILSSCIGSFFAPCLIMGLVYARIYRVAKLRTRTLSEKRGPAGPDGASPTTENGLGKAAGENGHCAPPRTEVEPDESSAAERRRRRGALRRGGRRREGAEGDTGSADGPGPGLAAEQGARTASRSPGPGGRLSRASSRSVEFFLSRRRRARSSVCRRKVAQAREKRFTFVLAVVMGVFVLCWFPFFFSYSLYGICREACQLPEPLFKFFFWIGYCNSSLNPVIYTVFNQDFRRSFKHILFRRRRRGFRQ
T1 sequence (P19328 whole entry): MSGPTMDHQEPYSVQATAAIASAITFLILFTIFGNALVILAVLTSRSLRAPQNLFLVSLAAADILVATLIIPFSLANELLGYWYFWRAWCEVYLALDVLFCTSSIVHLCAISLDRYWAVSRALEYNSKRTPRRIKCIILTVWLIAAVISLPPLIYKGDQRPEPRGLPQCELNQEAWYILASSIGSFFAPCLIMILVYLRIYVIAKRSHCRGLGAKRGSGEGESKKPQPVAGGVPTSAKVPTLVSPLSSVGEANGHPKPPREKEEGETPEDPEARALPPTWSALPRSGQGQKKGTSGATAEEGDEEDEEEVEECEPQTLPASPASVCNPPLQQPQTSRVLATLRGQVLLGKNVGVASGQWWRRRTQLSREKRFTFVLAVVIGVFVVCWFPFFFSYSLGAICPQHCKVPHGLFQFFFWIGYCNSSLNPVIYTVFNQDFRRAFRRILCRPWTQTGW
T1 sequence (P22909 whole entry): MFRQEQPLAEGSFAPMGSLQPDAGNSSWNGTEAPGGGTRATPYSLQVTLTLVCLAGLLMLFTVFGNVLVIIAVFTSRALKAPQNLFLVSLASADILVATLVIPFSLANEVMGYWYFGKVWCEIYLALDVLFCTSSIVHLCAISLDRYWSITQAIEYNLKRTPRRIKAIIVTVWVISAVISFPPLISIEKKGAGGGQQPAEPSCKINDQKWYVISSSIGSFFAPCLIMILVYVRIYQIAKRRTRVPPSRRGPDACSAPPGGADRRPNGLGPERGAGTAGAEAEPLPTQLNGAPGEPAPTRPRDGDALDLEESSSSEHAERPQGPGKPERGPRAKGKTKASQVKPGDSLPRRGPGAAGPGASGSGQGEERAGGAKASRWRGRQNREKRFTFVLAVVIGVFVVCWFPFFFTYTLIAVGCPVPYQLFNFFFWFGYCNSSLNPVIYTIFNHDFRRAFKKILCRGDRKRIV

[4] = target: Adrenergic receptor alpha-1 (Rattus norvegicus) (UniProt P15823+P23944+P43140); assay: Agonism at alpha-1 adrenergic receptor, determined as the dose required to produce a two fold shift of the cirazoline on diastolic blood pressure.; type: functional, tissue-based; conditions: Artery
Rattus norvegicus [5] = assay: In vivo ED40 is the raising diastolic blood pressure by 40 mm Hg in pithed rats. (postjunctional); type: functional; conditions: Artery
Method in brief: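 Pithed rats, compound given iv in cumulative doses. ED40 is the dose (μg/kg) raising diastolic blood pressure by 40 mmHg. Separate groups of rats (n = 4-6).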

Rattus norvegicus [6] = assay: In vivo antagonist dose producing two fold shift of cirazoline in pithed rats. (postjunctional);AG- agonist; type: functional, organism-based; conditions: filed as agonist
Method in brief: (§2)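 Pithed rats, iv. Antagonist given before a cumulative dose-response curve to cirazoline on diastolic blood pressure. DR2 is the antagonist dose (μg/kg) giving a twofold rightward shift. Separate groups of rats (n = 4-6).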

Rattus norvegicus [7] = assay: In vivo antagonist dose producing two fold shift of UK-14,304 in pithed rats. (prejunctional)
[8] = system: Adrenergic receptor alpha-2 (Rattus norvegicus); assay: Agonism at alpha-2 adrenergic receptor, determined as dose required to produce a two fold shift of the cumulative dose-response curve to UK-14304 on the twitch response in rat vas deferens.
[9] = target: T2, Adrenergic receptor alpha-1 (Rattus norvegicus, UniProt P15823+P23944+P43140); assay: Inhibition of saturable binding of [3H]prazosin to alpha-1 adrenergic receptor site in rat cerebral cortical membranes.; type: cell membranes, Membrane
T2 sequence (P15823 whole entry): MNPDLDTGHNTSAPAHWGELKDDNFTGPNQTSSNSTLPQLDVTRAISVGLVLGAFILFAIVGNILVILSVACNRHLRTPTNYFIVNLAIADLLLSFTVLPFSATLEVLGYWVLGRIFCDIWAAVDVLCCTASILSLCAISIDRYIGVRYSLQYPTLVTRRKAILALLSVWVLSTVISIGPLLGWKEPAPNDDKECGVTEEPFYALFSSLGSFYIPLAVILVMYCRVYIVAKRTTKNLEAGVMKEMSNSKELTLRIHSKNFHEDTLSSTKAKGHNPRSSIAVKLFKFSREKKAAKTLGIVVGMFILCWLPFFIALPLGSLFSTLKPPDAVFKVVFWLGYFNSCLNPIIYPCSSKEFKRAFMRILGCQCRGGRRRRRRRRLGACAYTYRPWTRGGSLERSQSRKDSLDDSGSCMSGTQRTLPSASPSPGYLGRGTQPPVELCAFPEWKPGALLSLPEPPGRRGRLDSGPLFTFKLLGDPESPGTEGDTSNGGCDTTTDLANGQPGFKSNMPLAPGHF
T2 sequence (P23944 whole entry): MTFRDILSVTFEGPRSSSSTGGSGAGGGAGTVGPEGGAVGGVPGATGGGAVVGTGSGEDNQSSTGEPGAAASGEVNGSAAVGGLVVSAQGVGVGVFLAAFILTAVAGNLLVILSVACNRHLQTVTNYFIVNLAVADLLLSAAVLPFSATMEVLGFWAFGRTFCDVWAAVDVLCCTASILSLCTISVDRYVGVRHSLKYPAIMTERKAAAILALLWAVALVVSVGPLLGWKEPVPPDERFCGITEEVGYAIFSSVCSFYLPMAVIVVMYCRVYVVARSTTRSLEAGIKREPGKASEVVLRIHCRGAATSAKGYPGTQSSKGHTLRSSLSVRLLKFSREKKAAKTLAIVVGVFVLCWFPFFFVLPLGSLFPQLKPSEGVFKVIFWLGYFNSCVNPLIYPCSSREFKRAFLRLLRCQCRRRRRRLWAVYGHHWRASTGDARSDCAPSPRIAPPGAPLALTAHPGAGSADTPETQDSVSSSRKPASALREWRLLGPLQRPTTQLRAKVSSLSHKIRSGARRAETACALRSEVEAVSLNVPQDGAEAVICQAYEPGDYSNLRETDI
T2 sequence (P43140 whole entry): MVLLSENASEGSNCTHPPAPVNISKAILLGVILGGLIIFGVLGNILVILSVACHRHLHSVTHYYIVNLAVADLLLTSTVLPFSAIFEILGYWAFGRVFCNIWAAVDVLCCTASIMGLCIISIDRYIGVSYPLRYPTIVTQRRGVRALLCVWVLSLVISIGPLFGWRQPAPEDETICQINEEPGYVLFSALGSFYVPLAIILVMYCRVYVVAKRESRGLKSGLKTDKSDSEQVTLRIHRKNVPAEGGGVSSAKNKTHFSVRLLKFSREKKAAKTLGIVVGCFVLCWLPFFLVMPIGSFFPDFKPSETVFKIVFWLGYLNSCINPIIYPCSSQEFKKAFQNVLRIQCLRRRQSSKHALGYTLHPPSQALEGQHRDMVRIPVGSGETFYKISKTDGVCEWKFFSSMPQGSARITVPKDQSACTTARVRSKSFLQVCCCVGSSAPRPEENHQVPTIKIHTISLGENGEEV

Rattus norvegicus [10] = assay: In vivo antagonist dose producing two fold shift of cirazoline in pithed rats. (postjunctional)
[11] = target: T2, Adrenergic receptor alpha-1; assay: Inhibition of saturable binding of [3H]prazosin to alpha1-site in rat cerebral cortical membranes.; type: cell membranes, Membrane
Rattus norvegicus [12] = assay: In vivo antagonist dose producing two fold shift of cirazoline in pithed rats. (postjunctional); AG- agonist; type: functional, organism-based; conditions: filed as agonist; method in brief: as §2
Rattus norvegicus [13] = assay: In vivo antagonist dose producing two fold shift of cirazoline in pithed rats. […]; type: functional
Rattus norvegicus [14] = assay: In vivo dose required to inhibit vas deferens contraction by 25% after pretreatment with prazosin in pithed rats. (prejunctional); type: functional; method in brief: as §1
Rattus norvegicus [15] = assay: In vivo antagonist dose producing two fold shift of cirazoline in pithed rats. (postjunctional); type: functional
Method in brief: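 Pithed rats, separate groups (n = 4-6). Cirazoline cumulative dose-response on diastolic blood pressure (postjunctional α1) was recorded with and without antagonist given iv. The antagonist dose (μg/kg, iv) giving a twofold rightward shift of the cirazoline curve was reported as DR2.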

**Q.** Which results are given for `CN1c2cccc(Cl)c2CC1C1=NCCN1.Cl` (configuration not stated)?
**A.** Prejunctional antagonist potency [1]: 10; ED25 (Rattus norvegicus [2]): Antagonist; Ki [3]: 0.16 nM; Postjunctional agonist potency [4]: 17; ED40 (Rattus norvegicus [5]): 0.2 µg/kg; ED40 (Rattus norvegicus [6]): Agonist; DR2 (Rattus norvegicus [7]): 0.0024 mg/kg; Prejunctional agonist potency [8]: 0.29; Ki [9]: 13.1 nM

**Q.** How did the ED40 (Rattus norvegicus [5]) turn out when `c1ccc2c(c1)OCC(C1=NCCN1)O2` (configuration not stated) [IDAZOXAN] was run?
**A.** Its ED40 is 65.5 µg/kg.

**Q.** And the DR2 (Rattus norvegicus [7])?
**A.** The DR2 was 0.0202 mg/kg.

**Q.** And the DR2 (Rattus norvegicus [10])?
**A.** Its DR2 is 1.43 mg/kg.

**Q.** What does the source list for `CCCN1c2ccccc2CC1C1=NCCN1` (configuration not stated)?
**A.** Prejunctional antagonist potency [1]: 3.2; ED25 (Rattus norvegicus [2]): Antagonist; Ki [3]: 0.96 nM; Postjunctional agonist potency [4]: 3.9; ED40 (Rattus norvegicus [5]): 3.8 µg/kg; DR2 (Rattus norvegicus [7]): 0.0071 mg/kg; Ki [11]: 3.7 nM; ED40 (Rattus norvegicus [12]): Agonist; Prejunctional agonist potency [8]: 0

**Q.** Which results are given for `CN1c2ccccc2CC1C1=NCCN1` (configuration not stated)?
**A.** Prejunctional antagonist potency [1]: 5.5; ED40 (Rattus norvegicus [13]): 3.7 µg/kg; ED25 (Rattus norvegicus [14]): 4.1 µg/kg; Ki [3]: 0.69 nM; Postjunctional agonist potency [4]: 3.8; ED40 (Rattus norvegicus [5]): 0.5 µg/kg; ED40 (Rattus norvegicus [6]): Agonist; Prejunctional agonist potency [8]: 0.77; Ki [9]: 3.86 nM

**Q.** Which results are given for `COc1cc2nc(N3CCN(C(=O)c4ccco4)CC3)nc(N)c2cc1OC` [PRAZOSIN]?
**A.** DR2 (Rattus norvegicus [15]): 0.0094 mg/kg; DR2 (Rattus norvegicus [7]): 5.44 mg/kg
